ChEMBL document CHEMBL5058577, “EUbOPEN Chemogenomics Library 2 (Multiplex)” (2022)

Tested on: HEK-293T
Experiment: Multiplex assay against HEK293T
Format: toxicity, cell-based
Conditions: human
Method in brief: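 Hoechst33342, BioTracker Green Microtubule Cytoskeleton Dye, MitoTracker Red and Annexin V Alexa Fluor 680 were added to live cells at seeding, and imaging on a CQ1 microscope at 37°C and 5% CO2 followed compound addition. Gating by CellPathfinder machine learning separated cells into Hoechst high-intensity objects or normal cells, then normal cells into healthy, pyknosed or fragmented nuclei, then pyknosed cells into mitotic or apoptotic. Per cents of healthy-nucleus cells are reported for the tubulin, mitochondrial-mass and membrane-permeability phenotypes.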

[1] = 12 h, 1 µM, compound concentration 1 uM, replicate 1
[2] = 12 h, 1 µM, compound concentration 1 uM, replicate 2
[3] = 12 h, 10 µM, compound concentration 10 uM, replicate 1
[4] = 12 h, 10 µM, compound concentration 10 uM, replicate 2
[5] = 24 h, 1 µM, compound concentration 1 uM, replicate 1
[6] = 24 h, 1 µM, compound concentration 1 uM, replicate 2
[7] = 24 h, 10 µM, compound concentration 10 uM, replicate 1
[8] = 24 h, 10 µM, compound concentration 10 uM, replicate 2
[9] = 48 h, 1 µM, compound concentration 1 uM, replicate 1
[10] = 48 h, 1 µM, compound concentration 1 uM, replicate 2
[11] = 48 h, 10 µM, compound concentration 10 uM, replicate 1
[12] = 48 h, 10 µM, compound concentration 10 uM, replicate 2

CC(C)C[C@H](CO)Nc1nc(S[C@@H](C)c2ccccc2)nc2nc(N)sc12 [AZD-8797]
Population Apoptotic (%) [1]: 39% | Population Fragmented Nuclei (%) [1]: 2% | Population Healthy Nuclei (%) [1]: 81% | Population Hoechst High Intensity Objects (%) [1]: 4% | Population Membrane Permeable-Phenotype (%) [1]: 0% | Population Mitochondria Different-Phenotype (%) [1]: 44% | Population Mitotic Cells (%) [1]: 60% | Population Normal (%) [1]: 95% | Population Pyknosed Nuclei (%) [1]: 15% | Population Tubulin-Different-Phenotype (%) [1]: 27% | Total Cell Count [1]: 326 | Population Apoptotic (%) [2]: 46% | Population Fragmented Nuclei (%) [2]: 8% | Population Healthy Nuclei (%) [2]: 72% | Population Hoechst High Intensity Objects (%) [2]: 7% | Population Mitochondria Different-Phenotype (%) [2]: 57% | Population Mitotic Cells (%) [2]: 53% | Population Normal (%) [2]: 92% | Population Pyknosed Nuclei (%) [2]: 18% | Population Tubulin-Different-Phenotype (%) [2]: 22% | Total Cell Count [2]: 356 | Population Apoptotic (%) [3]: 65% | Population Fragmented Nuclei (%) [3]: 9% | Population Healthy Nuclei (%) [3]: 71% | Population Hoechst High Intensity Objects (%) [3]: 10% | Population Membrane Permeable-Phenotype (%) [3]: 0% | Population Mitochondria Different-Phenotype (%) [3]: 70% | Population Mitotic Cells (%) [3]: 34% | Population Normal (%) [3]: 89% | Population Pyknosed Nuclei (%) [3]: 18% | Population Tubulin-Different-Phenotype (%) [3]: 56% | Total Cell Count [3]: 279 | Population Apoptotic (%) [4]: 67% | Population Fragmented Nuclei (%) [4]: 6% | Population Healthy Nuclei (%) [4]: 75% | Population Mitochondria Different-Phenotype (%) [4]: 75% | Population Mitotic Cells (%) [4]: 32% | Population Tubulin-Different-Phenotype (%) [4]: 39% | Total Cell Count [4]: 345 | Population Apoptotic (%) [5]: 37% | Population Fragmented Nuclei (%) [5]: 7% | Population Healthy Nuclei (%) [5]: 76% | Population Hoechst High Intensity Objects (%) [5]: 3% | Population Membrane Permeable-Phenotype (%) [5]: 0% | Population Mitochondria Different-Phenotype (%) [5]: 25% | Population Mitotic Cells (%) [5]: 62% | Population Normal (%) [5]: 97% | Population Pyknosed Nuclei (%) [5]: 15% | Population Tubulin-Different-Phenotype (%) [5]: 16% | Total Cell Count [5]: 400 | Population Apoptotic (%) [6]: 45% | Population Healthy Nuclei (%) [6]: 81% | Population Hoechst High Intensity Objects (%) [6]: 5% | Population Mitochondria Different-Phenotype (%) [6]: 42% | Population Mitotic Cells (%) [6]: 54% | Population Normal (%) [6]: 94% | Population Pyknosed Nuclei (%) [6]: 11% | Population Tubulin-Different-Phenotype (%) [6]: 14% | Total Cell Count [6]: 421 | Population Apoptotic (%) [7]: 54% | Population Fragmented Nuclei (%) [7]: 8% | Population Healthy Nuclei (%) [7]: 73% | Population Hoechst High Intensity Objects (%) [7]: 9% | Population Membrane Permeable-Phenotype (%) [7]: 0% | Population Mitochondria Different-Phenotype (%) [7]: 64% | Population Mitotic Cells (%) [7]: 45% | Population Normal (%) [7]: 90% | Population Pyknosed Nuclei (%) [7]: 17% | Population Tubulin-Different-Phenotype (%) [7]: 39% | Total Cell Count [7]: 346 | Population Apoptotic (%) [8]: 51% | Population Fragmented Nuclei (%) [8]: 9% | Population Healthy Nuclei (%) [8]: 77% | Population Hoechst High Intensity Objects (%) [8]: 8% | Population Mitochondria Different-Phenotype (%) [8]: 71% | Population Mitotic Cells (%) [8]: 48% | Population Normal (%) [8]: 91% | Population Pyknosed Nuclei (%) [8]: 12% | Population Tubulin-Different-Phenotype (%) [8]: 36% | Total Cell Count [8]: 393 | Population Apoptotic (%) [9]: 43% | Population Fragmented Nuclei (%) [9]: 15% | Population Healthy Nuclei (%) [9]: 78% | Population Hoechst High Intensity Objects (%) [9]: 1% | Population Membrane Permeable-Phenotype (%) [9]: 0% | Population Mitochondria Different-Phenotype (%) [9]: 16% | Population Mitotic Cells (%) [9]: 56% | Population Normal (%) [9]: 98% | Population Pyknosed Nuclei (%) [9]: 6% | Population Tubulin-Different-Phenotype (%) [9]: 10% | Total Cell Count [9]: 663 | Population Apoptotic (%) [10]: 24% | Population Fragmented Nuclei (%) [10]: 12% | Population Healthy Nuclei (%) [10]: 79% | Population Hoechst High Intensity Objects (%) [10]: 3% | Population Membrane Permeable-Phenotype (%) [10]: 1% | Population Mitochondria Different-Phenotype (%) [10]: 24% | Population Mitotic Cells (%) [10]: 75% | Population Normal (%) [10]: 96% | Population Pyknosed Nuclei (%) [10]: 8% | Population Tubulin-Different-Phenotype (%) [10]: 13% | Total Cell Count [10]: 681 | Population Apoptotic (%) [11]: 60% | Population Fragmented Nuclei (%) [11]: 16% | Population Healthy Nuclei (%) [11]: 72% | Population Hoechst High Intensity Objects (%) [11]: 7% | Population Membrane Permeable-Phenotype (%) [11]: 0% | Population Mitochondria Different-Phenotype (%) [11]: 57% | Population Mitotic Cells (%) [11]: 39% | Population Normal (%) [11]: 92% | Population Pyknosed Nuclei (%) [11]: 11% | Population Tubulin-Different-Phenotype (%) [11]: 28% | Total Cell Count [11]: 416 | Population Apoptotic (%) [12]: 52% | Population Fragmented Nuclei (%) [12]: 15% | Population Healthy Nuclei (%) [12]: 75% | Population Hoechst High Intensity Objects (%) [12]: 6% | Population Mitochondria Different-Phenotype (%) [12]: 52% | Population Mitotic Cells (%) [12]: 47% | Population Normal (%) [12]: 93% | Population Pyknosed Nuclei (%) [12]: 8% | Population Tubulin-Different-Phenotype (%) [12]: 21% | Total Cell Count [12]: 530
